Fh CTSL1 inh = Fasciola hepatica cathepsin L1 inhibitors, primary screen, counter-screen for PFM18AAP inhibitor project, biochemical, QFRET, fluorogenic peptide substrate | 300,000 tested, 0.49% active | AID 1906, 2009 | recombinant F. hepatica cathepsin L1, Z-Leu-Arg-MCA fluorescence | inhibition, % at 5.96 µM;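 active = inhibition above the mean of all tested compounds plus 3 SD, set per screening campaign, cut at about 17% in these data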;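 note: 0% = plate median of test compound wells and 100% = 1 µM Z-Phe-Ala-diazomethylketone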
HKDC1 inhibitor = HKDC1 hexokinase inhibitors, primary screen, biochemical, fluorescence, uHTS; Q2TB90; recombinant HKDC1, G6PDH/diaphorase resazurin coupled fluorescence; inhibition, % at 20 µM; 340,000 tested, 0.16% active;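 active = inhibition above about 35% when tested at 20 µM, limit read from the data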;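 note: plate controls were DMSO wells with enzyme for no effect and DMSO wells lacking enzyme for full effect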
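Assay system – recombinant HKDC1 (HK5) hexokinase enzyme, produced in-house · Input – HKDC1 at 5 µg/mL · Reagent – glucose plus 1 mM ATP as hexokinase substrates · Timing – 90 min reaction incubation at room temperature, dark · Measured by – G6PDH/diaphorase-coupled fluorescence, 1 mM NADP, 100 µM resazurin, 525/613 nm · Benchmarks – DMSO-enzyme wells negative, buffer-substituted wells positive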
Diaph inh CS = diaphorase inhibitors and chemical oxidizers, primary screen, counter-screen for diaphorase-coupled primary assays, biochemical, uHTS, resorufin fluorescence; diaphorase resazurin-to-resorufin fluorescence, NADH, 16 min; bacterial (C. kluyveri) enzyme, not human; inhibition, % at 20 µM; 190,000 tested, 0.69% active;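 active = primary screen inhibition at 20 µM above a set limit, cut at about 50% in these data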;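 note: plate controls were DMSO with full reaction for no effect and wells lacking NADH for full effect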
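Assay system: diaphorase enzyme from Clostridium kluyveri. Quantity: enzyme working solution with 0.14 U/mL diaphorase. Schedule: reaction incubation of 16 min at room temperature. Technique: resorufin fluorescence, excitation 544 nm, emission 590 nm. Controls: No-NADH positive control and DMSO neutral control.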
Diaph act CS = compounds boosting diaphorase resazurin reduction – biochemical, uHTS, resorufin fluorescence, counter-screen for diaphorase-coupled primary assays, primary screen; activation factor at 20 µM; Diaphorase/resazurin coupled assay, 16 min; hits give high values; 1 = vehicle wells, 0 = NADH-free wells; 190,000 tested, 0.005% active; AID 1229, 2008;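 active = diaphorase activity raised at least twofold by the compound at 20 µM; inactive = activation factor below 2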
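Material: Clostridium kluyveri diaphorase, purified enzyme; Quantity: enzyme 0.07 U/mL final; Medium: HEPES pH 7.4 buffer with MgCl2 and Tween 20; Dosing: single compound dose of 20 µM, 1% DMSO final; Schedule: 16 min reaction at room temperature; Measured by: red resorufin fluorescence at 544/590 nm excitation/emission.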
ATG4B inhibitor = ATG4B protease inhibitors, primary screen, biochemical, fluorescence, uHTS; Cysteine protease ATG4B (Homo sapiens), Q9Y4P1; ATG4B cleavage of LC3-PLA2, NBD-HPC fluorescence, 1 h; 340,000 tested, 0.51% active; inhibition, % at 8.33 µM; in the data active = inhibition above about 40%
HKDC1 act conf2 = HKDC1 hexokinase activators, confirmation, biochemical, single concentration; shares compounds with HKDC1 inhibitor; recombinant HKDC1, G6PDH/diaphorase resazurin fluorescence; hits give low values; inhibition, % at 20 µM; 740 tested, 14% active; AID 504708, 2011;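 active = inhibition at or below a set negative limit, negative inhibition meaning the enzyme was activated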
ATG4B confirm = ATG4B protease inhibitors, retest, confirmation, biochemical, fluorescence, single concentration; ATG4B protease fluorescent substrate cleavage assay; shares compounds with ATG4B inhibitor; inhibition, % at 8.33 µM; 320 tested, 92% active; in the data active = inhibition above about 39%
PLA2 counter = PLA2 enzyme inhibition, counter-screen for ATG4B inhibitor project, biochemical, single concentration, uHTS hits. shares compounds with ATG4B inhibitor. purified PLA2, NBD-C6-HPC fluorescence, 45 min. inhibition, % at 8.33 µM. 1,600 tested, 66% active. AID 588402, 2011; in the data active = inhibition above about 50%
Target sequence (P04054 whole entry, looked up): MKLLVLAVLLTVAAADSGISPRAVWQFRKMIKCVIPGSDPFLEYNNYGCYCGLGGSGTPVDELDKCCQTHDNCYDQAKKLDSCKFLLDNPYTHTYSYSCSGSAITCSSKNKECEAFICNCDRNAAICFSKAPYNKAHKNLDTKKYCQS
* hit, by the source's call; nt = no result given. Shown are actives, neighbours in structure and some others; about 1.4% of the full set was active somewhere.

SMILES	Fh CTSL1 inh	HKDC1 inhibitor	Diaph inh CS	Diaph act CS	ATG4B inhibitor	HKDC1 act conf2	PLA2 counter	others
COc1ccc(C2=CC3=C(Br)C(=O)C(C)(OC(=O)c4cccs4)C(=O)C3=CO2)cc1 (stereo not given)	-1	50*	nt	nt	83*	4	90*
Cc1ccnc(NC(=O)C(Cc2ccccc2)NC(=O)c2ccccc2)c1 (stereo not given)	nt	-5	nt	nt	-6	nt	nt
CCCCC(CC)CN=C(N)NC(N)=NCCCCCCN=C(N)NC(N)=NCC(CC)CCCC (stereo not given)	-1	42*	nt	nt	69*	46	23	ATG4B confirm=14
CCCCNC(=O)c1sc(=S)n2c1[nH]c(=O)c1ccccc12	6	38*	67*	0.3	45*	56	18
NC(=O)c1ccc(NC(=O)COC(=O)c2c3c(nc4ccccc24)/C(=C\c2cccs2)CCC3)cc1	3	-4	24	0.8	-21	nt	nt
O=C(O)c1ccccc1NS(=O)(=O)c1ccc(N/N=C/c2cccc(O)c2O)c([N+](=O)[O-])c1	nt	36*	nt	nt	51*	26	53*
Cc1nc([N+](=O)[O-])c(Br)n1Cc1ccc(Cl)c(Cl)c1	nt	35	9	0.9	-4	54	nt
O=C(CSc1nc2ccccc2c(=O)n1-c1ccc(F)cc1)NCc1ccco1	1	4	22	0.8	19	nt	nt
COc1cc(C=NNc2ccc(S(=O)(=O)Nc3ccccc3C(=O)O)cc2[N+](=O)[O-])ccc1O	nt	4	nt	nt	46*	nt	63*
Nc1nc(N2CCN(c3ccccn3)CC2)nc2ccccc12	-2	-58	nt	nt	-1	-44*	nt
O=C(c1ccc2c3c(cccc13)CC2)C1CCCN(Cc2cccnc2)C1 (stereo not given)	-1	3	14	0.9	-6	nt	nt
COc1ccc(/C=C2\SC(=O)N(CCCC(=O)Nc3cc(Cl)ccc3C(=O)O)C2=O)cc1	nt	4	nt	nt	4	nt	nt
CCCCN(C(=O)CSCc1ccc(C)cc1)c1c(N)n(CCC)c(=O)[nH]c1=O	1	-3	nt	nt	-6	nt	nt
CC1CCc2c(c3ccccc3n2C(=O)CCl)C1 (stereo not given)	0	46*	nt	nt	-2	-11	nt
Cc1ccccc1NC1=C/C(=N\S(=O)(=O)c2ccc(C(=O)O)cc2)c2ccccc2C1=O	104*	70*	nt	nt	59*	71	28	ATG4B confirm=37
CCCCn1c(N)c(N(CC(C)C)C(=O)CC2CCCCC2)c(=O)[nH]c1=O	-1	-7	nt	nt	13	nt	nt
O=C(Nc1ccc2nc(-c3ccco3)c(-c3ccco3)nc2c1)N1CCN(c2ccccn2)CC1	-1	57*	70*	0.3	1	-13	nt
N=C1/C(=C/c2coc3ccccc3c2=O)C(=O)N=C2SC(c3ccco3)=NN12	4	38*	nt	nt	45*	-9	17
O=C(CCc1ccccc1)NCC(=O)N/N=C/c1ccc(O)cc1O	-1	-43	nt	nt	-4	-6	nt
O=C(Nc1ccccc1F)N1CCc2ccccc2C1	nt	2	nt	nt	1	nt	nt
O=C1C(=C(I)I)c2ccccc2-c2ccccc21	nt	61*	nt	nt	61*	32	-11	ATG4B confirm=57*

High-throughput results from PubChem.
